Source: ChEMBL document CHEMBL1156525, “A small-molecule therapeutic lead for Huntington's disease: preclinical pharmacology and efficacy of C2-8 in the R6/2 transgenic mouse” (Proc Natl Acad Sci U S A, 2007)
Activity calls are given as the source filed them. The rule behind the calls is not given here.

What was measured:
[1] = Lipophilicity, log P of the compound; format: physicochemical; conditions: octanol/water
Mus musculus [2] = test: Toxicity in R6/2 mouse assessed as effect on body weight at 50 mg/kg/12 hrs for 4 weeks; format: organism-based; conditions: in vivo
How it was run: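 Chronic tolerability study in adult R6/2 mice, n = 10 per group, dosed with 50, 100 or 200 mg/kg/12 h for 4 weeks by oral gavage. Body weight recorded weekly at the same time of day.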

Mus musculus [3] = test: Toxicity in R6/2 mouse assessed as survival at 100 mg/kg/12 hrs for 4 weeks; format: organism-based; conditions: in vivo
Mus musculus [4] = test: Toxicity in R6/2 mouse assessed as body weight at 200 mg/kg/12 hrs for 4 weeks; format: organism-based; conditions: in vivo
How it was run: (§1)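 Chronic tolerability study in adult female R6/2 mice (back-crossed onto C57BL/6 × CBA F1), n = 10 per group. Oral gavage twice daily at 50, 100 or 200 mg/kg/12 h for 4 weeks, given as a suspension made fresh daily. Body weight was recorded weekly at the same time of day.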

Adenosine receptor A3 = target: T1, Adenosine receptor A3 (Homo sapiens, UniProt P0DMS8); test: Inhibition of adenosine A3 receptor
T1 sequence (P0DMS8 whole entry): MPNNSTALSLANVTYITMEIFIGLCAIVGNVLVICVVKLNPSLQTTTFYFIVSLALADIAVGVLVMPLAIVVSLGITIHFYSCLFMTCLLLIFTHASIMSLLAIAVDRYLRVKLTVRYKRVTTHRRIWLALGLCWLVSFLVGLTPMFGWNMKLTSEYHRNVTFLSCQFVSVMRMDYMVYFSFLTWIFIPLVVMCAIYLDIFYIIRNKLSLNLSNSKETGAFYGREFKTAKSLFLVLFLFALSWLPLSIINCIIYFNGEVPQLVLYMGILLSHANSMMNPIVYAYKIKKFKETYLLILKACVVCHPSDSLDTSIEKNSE
How it was run: (§2)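 Screened against a panel of 60 receptors, ion channels and transporters expressed in mammalian brain. Receptor-binding profile reported as IC50.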

Mus musculus [5] = test: Toxicity in R6/2 mouse assessed as effect on body weight at 100 mg/kg/12 hrs for 4 weeks; format: organism-based; conditions: in vivo; how it was run: as §1
Mus musculus [6] = test: Decrease in neuronal atrophy in R6/2 mouse assessed as striatal neuronal cell body volume at 200 mg/kg relative to control; format: functional; set-up: scale not given: the % may be the effect or the level left
How it was run: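 Female R6/2 mice given oral gavage twice daily from 3 weeks of age until death or kill. Perfused at 90 days with 2% paraformaldehyde. Every eighth 50 μm thionin-stained section used; striatal neuronal cell body volume estimated stereologically by the nucleator method. n = 10; mean ± SEM; ANOVA versus placebo-treated R6/2 mice.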

Mus musculus [7] = species on record: Mus musculus; test: Reduction of decrease in motor dysfunction in R6/2 mouse assessed as increase in latency to fall at 11 weeks of age by rotarod test; format: functional; set-up: scale not given: the % may be the effect or the level left
How it was run: (§3)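 R6/2 mice dosed orally at 0, 100 or 200 mg/kg/12 h from 24 days of age until death. Rotarod latency to fall tested at 5, 8 and 11 weeks of age. n = 15; geometric mean ± 95% CI; mixed-model analysis.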

PC-12 = test: Inhibition of polyQ aggregation in rat PC12 cells; format: functional, cell-based
[8] = target: Sodium-dependent dopamine transporter (Homo sapiens, UniProt Q01959); test: Inhibition of DAT; how it was run: as §2
Mus musculus [9] = species on record: Mus musculus; test: Reduction of decrease in motor dysfunction in R6/2 mouse assessed as increase in latency to fall at 8 weeks of age by rotarod test; format: functional; set-up: scale not given: the % may be the effect or the level left; how it was run: as §3
Mus musculus [10] = test: Decrease in striatal nuclear aggregate volume in R6/2 mouse at 200 mg/kg by nucleator method; format: functional; set-up: scale not given: the % may be the effect or the level left
How it was run: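 R6/2 mice dosed orally twice daily from 3 weeks of age, perfusion-fixed at 90 days. Floating forebrain sections at the anterior commissure crossing were stained with EM48 (1:2,000) for 2 days, then biotinylated secondary antibody and ABC development. Intranuclear aggregate volume in the striatum measured by the nucleator method. Compared with vehicle-treated R6/2 mice.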

[11] = Half life in po dosed mouse brain; format: ADME, organism-based
How it was run: (§4)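 Wild-type mice given single oral doses of 5, 10, 25 or 50 mg/kg. Plasma and brain sampled at 1, 4 and 8 h after dosing, and also at 16 and 24 h. Drug measured by HPLC/MS. n = 5; SD. Half-lives derived from the concentration–time course.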

Brain = test: Drug concentration in mouse brain at 10 mg/kg, po after 16 hrs; format: ADME, organism-based; set-up: dose 10 mg/kg, route oral; conditions: in vivo; how it was run: as §4
Mus musculus [12] = species on record: Mus musculus; test: Reduction of decrease in motor dysfunction in R6/2 mouse assessed as improvement in wire-hang endurance after 9.5 weeks; format: organism-based; conditions: in vivo, 1596 h
How it was run: (§5)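 Female R6/2 mice dosed by oral gavage at 0, 100 or 200 mg/kg/12 h from 24 days of age. Wire-hang endurance tested at 9.5 and 12.5 weeks: mouse placed on horizontal wire mesh, mesh gently inverted, and time hanging recorded. Three trials per day on three consecutive days, averaged. n = 15; geometric mean ± 95% CI; mixed-model analysis.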

Mus musculus [13] = test: Reduction of decrease in motor dysfunction in R6/2 mouse assessed as improvement in wire-hang endurance at 100 mg/kg/12 hrs after 12.5 weeks; format: functional, organism-based; how it was run: as §5
Plasma = test: Drug concentration in mouse plasma at 25 mg/kg, po after 24 hrs; format: ADME, organism-based; set-up: dose 25 mg/kg, route oral; conditions: in vivo; how it was run: as §4
Mus musculus [14] = test: Toxicity in R6/2 mouse assessed as survival at 200 mg/kg/12 hrs for 4 weeks; format: organism-based; conditions: in vivo
[15] = Plasma half life in po dosed mouse; format: ADME, organism-based; how it was run: as §4
[16] = Drug level in mouse cerebral cortex at 50 mg/kg, po administered for 5 days after 5 hrs; format: ADME, organism-based; set-up: dose 50 mg/kg, route oral; conditions: read-out: Drug uptake
How it was run: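 Wild-type mice (n = 5) given 50 mg/kg by oral gavage as a suspension for 5 days. Killed 5 h after the last dose. Cortex (20–30 mg) sonicated in acetonitrile/0.4% acetic acid at −10°C, centrifuged, and the supernatant dried and reconstituted in mobile phase. Analysed by LC electrochemical array against a 0.8 μg/ml standard.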

[17] = Inhibition of opioid receptor; how it was run: as §2

Sodium-dependent dopamine transporter, sequence (Q01959 whole entry): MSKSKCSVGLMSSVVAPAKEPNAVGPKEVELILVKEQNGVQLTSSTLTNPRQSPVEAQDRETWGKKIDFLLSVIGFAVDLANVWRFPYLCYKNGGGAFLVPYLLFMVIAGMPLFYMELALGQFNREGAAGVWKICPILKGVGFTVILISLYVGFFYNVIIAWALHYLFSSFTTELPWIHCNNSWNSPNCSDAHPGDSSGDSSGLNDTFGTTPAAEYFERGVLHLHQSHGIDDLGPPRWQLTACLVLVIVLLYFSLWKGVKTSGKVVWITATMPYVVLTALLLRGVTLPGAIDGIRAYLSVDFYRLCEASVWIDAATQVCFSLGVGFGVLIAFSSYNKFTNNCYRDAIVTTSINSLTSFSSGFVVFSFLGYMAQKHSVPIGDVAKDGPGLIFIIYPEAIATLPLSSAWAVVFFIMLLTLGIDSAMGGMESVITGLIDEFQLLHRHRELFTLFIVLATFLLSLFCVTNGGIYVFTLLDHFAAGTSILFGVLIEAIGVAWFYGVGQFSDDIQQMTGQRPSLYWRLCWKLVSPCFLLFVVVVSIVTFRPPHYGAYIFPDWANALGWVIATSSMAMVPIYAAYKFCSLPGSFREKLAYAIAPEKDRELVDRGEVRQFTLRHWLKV

## O=C(Nc1ccc(Br)cc1)c1cccc(S(=O)(=O)Nc2ccc(Br)cc2)c1
[1]
  logP: 5.2
Mus musculus [2]
  Activity: Non-toxic
Mus musculus [3]
  Activity: Non-toxic
Mus musculus [4]
  Activity: Non-toxic
Adenosine receptor A3
  IC50: 5760 nM
Mus musculus [5]
  Activity: Non-toxic
Mus musculus [6]
  Activity: 20%
Mus musculus [7]
  Activity: 43%
PC-12
  IC50: 50 nM
[8]
  IC50: 1700 nM
Mus musculus [9]
  Activity: 37%
Mus musculus [10]
  Activity: 35%
[11]
  half-life: 1.6 h
Brain
  Drug uptake: < 15 pmol/g
Mus musculus [12]
  Activity: Active
Mus musculus [13]
  Activity: Active
Plasma
  Cp: < 3 pmol/g
Mus musculus [14]
  Activity: Non-toxic
[15]
  half-life: 1.5 h
[16]
  concentration at 5 h: 25 µM
[17]
  IC50: 2790 nM
